Assay results as given in ChEMBL document CHEMBL4765412, “(±)-trans-2-phenyl-2,3-dihydrobenzofurans as leishmanicidal agents: Synthesis, in vitro evaluation and SAR analysis” (Eur J Med Chem, 2020).

Assays:
[1] = Selectivity index, ratio of IC50 for cytotoxicity against rat L6 cells to IC50 for antileishmanial activity against Leishmania donovani MHOM/ET/67/L82 amastigotes; format: toxicity, cell-based; settings: for selectivity ratio: read-out: Ratio IC50
Leishmania donovani = assay: Antileishmanial activity against Leishmania donovani MHOM/ET/67/L82 amastigotes assessed as growth inhibition incubated for 70 hrs by resazurin based inverted microscopic analysis; format: functional, organism-based
In short: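 Axenic L. donovani amastigotes (MHOM/ET/67/L82); racemates tested unless stated; miltefosine as positive control. Some values come from a separate run and were rescaled by that run's relative miltefosine IC50.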

L6 = assay: Cytotoxicity against rat L6 cells assessed as reduction in cell viability incubated for 70 hrs by resazurin staining based inverted microscopic analysis; settings: L6, 70 h
In short: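 Rat L-6 skeletal myoblast line; racemates tested unless stated.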

[2] = Leishmania donovani, MHOM/ET/67/L82, 70 h

Row | SMILES | selectivity ratio [1] | IC50 (Leishmania donovani; [2]) | IC50 (L6) | Ratio IC50 [1] | IC50 (Leishmania donovani)
1 | CC(C)OC(=O)/C=C/c1cc(O)c2c(c1)[C@@H](C(=O)OC(C)C)[C@H](c1ccc(O)c(O)c1)O2 | 16.4 | 0.65 µM | 10.6 µM | – | –
2 | CC(C)OC(=O)/C=C/c1cc(O)c2c(c1)[C@H](C(=O)OC(C)C)[C@@H](c1ccc(O)c(O)c1)O2 | – | – | – | 19.3 | 0.53 µM
3 | COC(=O)/C=C/c1cc(O)c2c(c1)[C@H](C(=O)OC)[C@@H](c1ccc(O)c(O)c1)O2 (racemic) | 0.03 | 12.6 µM | 0.37 µM | – | –
4 | COC(=O)/C=C/c1ccc2c(c1)[C@H](C(=O)OC)[C@@H](c1ccc(O)cc1)O2 (racemic) | 3 | 7.84 µM | 23.2 µM | – | –
5 | COc1cc([C@H]2Oc3c(OC)cc(/C=C/CO)cc3[C@@H]2CO)ccc1O (racemic) | 0.5 | 160 µM | 74.2 µM | – | –
6 | COC(=O)/C=C/c1cc(OC)c2c(c1)[C@H](C(=O)OC)[C@@H](c1ccc(O)c(OC)c1)O2 (racemic) | 0.2 | 10.6 µM | 2.43 µM | – | –
7 | CC(C)NC(=O)/C=C/c1cc(O)c2c(c1)[C@H](C(=O)NC(C)C)[C@@H](c1ccc(O)c(O)c1)O2 (racemic) | 0.7 | 82.3 µM | 55.5 µM | – | –
8 | COc1cc([C@H]2Oc3ccc(Br)cc3[C@@H]2CO)c(Br)cc1O (racemic) | 3.8 | 10.7 µM | 40.6 µM | – | –
9 | COc1cc(Br)c([C@H]2Oc3ccc(Br)cc3[C@@H]2CO)cc1OC (racemic) | 1.8 | 11.4 µM | 21 µM | – | –
10 | COc1cc([C@H]2Oc3ccc(Cl)cc3[C@@H]2C)cc(Cl)c1O (racemic) | 4.8 | 13.4 µM | 64.2 µM | – | –
11 | OC[C@H]1c2ccccc2O[C@@H]1c1ccc(O)cc1 (racemic) | 1.4 | 158 µM | 217 µM | – | –
12 | COc1cc([C@H]2Oc3c(OC)cc(/C=C/C(=O)OC(C)C)cc3[C@@H]2C(=O)OC(C)C)ccc1O (racemic) | 2.6 | 3.95 µM | 10.3 µM | – | –
13 | CC(C)(C)OC(=O)/C=C/c1cc(F)c2c(c1)[C@H](C(=O)OC(C)(C)C)[C@@H](c1ccc(O)c(F)c1)O2 (racemic) | 4.7 | 1.97 µM | 9.22 µM | – | –
14 | CC(C)(C)CC(=O)/C=C/c1cc(O)c2c(c1)[C@H](C(=O)CC(C)(C)C)[C@@H](c1ccc(O)c(O)c1)O2 (racemic) | 0.7 | 3.42 µM | 2.45 µM | – | –
15 | COc1cc([C@H]2Oc3ccc(Br)cc3[C@@H]2CO)cc(Br)c1O (racemic) | 3.8 | 12.1 µM | 45.4 µM | – | –
16 | COc1cc([C@H]2Oc3ccc(Br)cc3[C@@H]2C)c(Br)cc1O (racemic) | 1.2 | 15 µM | 18.2 µM | – | –
17 | CCCCOC(=O)/C=C/c1cc(OC)c2c(c1)[C@H](C(=O)OCCCC)[C@@H](c1ccc(O)c(OC)c1)O2 (racemic) | 2.6 | 3.11 µM | 8.18 µM | – | –
18 | COc1cc([C@H]2Oc3c(OC)cc(/C=C/C(=O)NC(C)C)cc3[C@@H]2C(=O)NC(C)C)ccc1O (racemic) | 1.4 | 53.6 µM | 77.2 µM | – | –
19 | CC(C)(C)OC(=O)/C=C/c1cc(O)c2c(c1)[C@H](C(=O)OC(C)(C)C)[C@@H](c1ccc(O)c(O)c1)O2 (racemic) | 5.5 | 1.66 µM | 9.05 µM | – | –

Row | SMILES | selectivity ratio [1] | IC50 (Leishmania donovani; [2]) | IC50 (L6) | Ratio IC50 [1] | IC50 (Leishmania donovani)
20 | COc1cc([C@H]2Oc3ccc(Br)cc3[C@@H]2C)ccc1O (racemic) | 0.5 | 24.8 µM | 13.1 µM | – | –
21 | COc1ccc([C@H]2Oc3ccc(C=O)cc3[C@@H]2C)cc1 (racemic) | 1.4 | 30.5 µM | 43.8 µM | – | –
22 | CCOC(=O)/C=C/c1ccc2c(c1)[C@H](C(=O)OCC)[C@@H](c1ccc(O)cc1)O2 (racemic) | 3.5 | 7.45 µM | 26.3 µM | – | –
23 | CC(=O)OC[C@H]1c2cc(Br)ccc2O[C@@H]1c1ccc(O)cc1 (racemic) | 4 | 13.7 µM | 55.5 µM | – | –
24 | CCOC(=O)/C=C/c1cc(O)c2c(c1)[C@H](C(=O)OCC)[C@@H](c1ccc(O)c(O)c1)O2 (racemic) | 2.6 | 3.87 µM | 9.99 µM | – | –
25 | COc1ccc([C@H]2Oc3ccccc3[C@@H]2COC(C)=O)cc1 (racemic) | 0.8 | 58.4 µM | 43.9 µM | – | –
26 | COc1cc([C@H]2Oc3c(OC)cc(/C=C/C(=O)NCCO)cc3[C@@H]2C(=O)NCCO)ccc1O (racemic) | 1 | 212 µM | 212 µM | – | –
27 | CC(C)CC(=O)/C=C/c1cc(O)c2c(c1)[C@H](C(=O)CC(C)C)[C@@H](c1ccc(O)c(O)c1)O2 (racemic) | 1.1 | 4.42 µM | 5 µM | – | –
28 | CC(C)OC(=O)/C=C/c1ccc2c(c1)[C@H](C(=O)OC(C)C)[C@@H](c1ccc(O)cc1)O2 (racemic) | 3.4 | 4.21 µM | 14.3 µM | – | –
29 | CC(C)(C)OC(=O)/C=C/c1ccc2c(c1)[C@H](C(=O)OC(C)(C)C)[C@@H](c1ccc(O)cc1)O2 (racemic) | 2.2 | 6.07 µM | 13.3 µM | – | –
30 | COc1cc([C@H]2Oc3ccc(Cl)cc3[C@@H]2C)ccc1O (racemic) | 3.4 | 16.1 µM | 55.4 µM | – | –
31 | OC[C@H]1c2ccccc2O[C@@H]1c1ccc(O)c(Br)c1 (racemic) | 2.6 | 43.8 µM | 115 µM | – | –
32 | CCCCOC(=O)/C=C/c1cc(O)c2c(c1)[C@H](C(=O)OCCCC)[C@@H](c1ccc(O)c(O)c1)O2 (racemic) | 5.6 | 1.66 µM | 9.34 µM | – | –
33 | COc1ccc([C@H]2Oc3ccc(Br)cc3[C@@H]2C)cc1Br (racemic) | 1.3 | 29.7 µM | 39.7 µM | – | –
34 | OC[C@H]1c2cc(Br)ccc2O[C@@H]1c1ccc(O)c(Br)c1 (racemic) | 3 | 21.8 µM | 64.8 µM | – | –
35 | COc1cc([C@H]2Oc3ccc(Br)cc3[C@@H]2C)cc(Br)c1O (racemic) | 2.6 | 17.2 µM | 44.8 µM | – | –
36 | CCCNC(=O)/C=C/c1cc(OC)c2c(c1)[C@H](C(=O)NCCC)[C@@H](c1ccc(O)c(OC)c1)O2 (racemic) | 8.3 | 8.88 µM | 73.8 µM | – | –
37 | COc1cc([C@H]2Oc3ccccc3[C@@H]2C)ccc1O (racemic) | 1.4 | 59 µM | 84.4 µM | – | –
38 | COc1ccc([C@H]2Oc3ccccc3[C@@H]2CO)cc1OC (racemic) | 0.4 | 136 µM | 53.7 µM | – | –

Row | SMILES | selectivity ratio [1] | IC50 (Leishmania donovani; [2]) | IC50 (L6) | Ratio IC50 [1] | IC50 (Leishmania donovani)
39 | CCCCCCCCOC(=O)/C=C/c1cc(O)c2c(c1)[C@H](C(=O)OCCCCCCCC)[C@@H](c1ccc(O)c(O)c1)O2 (racemic) | 0.8 | 23.5 µM | 19.1 µM | – | –
40 | COc1ccc([C@H]2Oc3ccccc3[C@@H]2C)cc1 (racemic) | 1.6 | 99.9 µM | 154 µM | – | –
41 | OC[C@H]1c2cc(Br)ccc2O[C@@H]1c1ccc(O)cc1 (racemic) | 1.2 | 18.8 µM | 22 µM | – | –
42 | COc1cc([C@H]2Oc3c(OC)cc(/C=C/C(=O)O)cc3[C@@H]2C(=O)O)ccc1O (racemic) | 37.6 | 6.89 µM | 259 µM | – | –
43 | CCOC(=O)/C=C/c1cc(OC)c2c(c1)[C@H](C(=O)OCC)[C@@H](c1ccc(O)c(OC)c1)O2 (racemic) | 0.5 | 9.1 µM | 4.42 µM | – | –
44 | COc1cc([C@H]2Oc3ccc(Br)cc3[C@@H]2CO)ccc1O (racemic) | 1.1 | 30.5 µM | 32.3 µM | – | –
45 | COc1cc([C@H]2Oc3ccccc3[C@@H]2CO)ccc1O (racemic) | 0.3 | 185 µM | 58 µM | – | –
46 | COc1cc([C@H]2Oc3c(OC)cc(/C=C/C(=O)OC(C)(C)C)cc3[C@@H]2C(=O)OC(C)(C)C)ccc1O (racemic) | 5.4 | 2.1 µM | 11.4 µM | – | –
47 | CCCCOC(=O)/C=C/c1ccc2c(c1)[C@H](C(=O)OCCCC)[C@@H](c1ccc(O)cc1)O2 (racemic) | 1.3 | 10.8 µM | 14.3 µM | – | –
48 | COc1ccc([C@H]2Oc3ccc(Br)cc3[C@@H]2C)cc1 (racemic) | 1.9 | 31.8 µM | 60.3 µM | – | –
49 | COc1ccc([C@H]2Oc3ccc(Br)cc3[C@@H]2CO)cc1OC (racemic) | 0.6 | 33.8 µM | 21.2 µM | – | –
50 | OC[C@H]1c2ccccc2O[C@@H]1c1ccccc1Br (racemic) | 1.2 | 21.7 µM | 25.4 µM | – | –
51 | COc1ccc([C@H]2Oc3ccccc3[C@@H]2CO)cc1 (racemic) | 0.6 | 70.3 µM | 43.6 µM | – | –
52 | C=CCOC(=O)/C=C/c1cc(O)c2c(c1)[C@H](C(=O)OCC=C)[C@@H](c1ccc(O)c(O)c1)O2 (racemic) | 1 | 6.32 µM | 6.41 µM | – | –
53 | COc1cc([C@H]2Oc3c(OC)cc(/C=C/C(=O)CC(C)C)cc3[C@@H]2C(=O)CC(C)C)ccc1O (racemic) | 1.4 | 3.81 µM | 5.29 µM | – | –
54 | COc1ccc([C@H]2Oc3ccc(/C=C/C(C)=O)cc3[C@@H]2C)cc1 (racemic) | 0.5 | 17.4 µM | 9.35 µM | – | –
55 | OC[C@H]1c2ccccc2O[C@@H]1c1cc(Br)c(O)c(Br)c1 (racemic) | 10.8 | 10.1 µM | 109 µM | – | –
56 | CCCCCCCCCCCCCCCCOP(=O)([O-])OCC[N+](C)(C)C [MILTEFOSINE] | – | 0.77 µM | – | – | –
